# Test results: PMC9540525 (Cancer, 2022)
# Entries after “also recorded” stand apart in the source; their conditions may differ.
# Experiment: Phase 1 study CC-90011-ST-001: safety, adverse events
# Format: in vivo, human
# Outline: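 Treated population: all patients given at least one oral dose of test compound (once weekly, 28-day cycles; expansion 60 mg). Adverse events were graded by NCI CTCAE v4.03. Dose reductions were permitted in any cycle, including cycle 1. Treatment could be interrupted for up to 4 weeks, until toxicity returned to grade ≤1 or baseline.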
# [1] = dose escalation, n = 50, patients (%)
# [2] = dose expansion, NEN, n = 16, patients (%)
# [3] = dose expansion, R/R MZL, n = 3, patients (%)
# [4] = dose expansion, n = 19, patients (%)
smiles,measurement,setting,value
COc1ccc(-c2c(-c3ccc(C#N)c(F)c3)nc(N3CCC(N)CC3)n(C)c2=O)cc1F [CC‐90011],TEAE any grade: Abdominal pain,[1],7 (14)
same,TEAE any grade: Acute kidney injury,[1],1 (2)
same,TEAE any grade: Anemia,[1],14 (28)
same,TEAE any grade: Arthralgia,[1],9 (18)
same,TEAE any grade: Back pain,[1],7 (14)
same,TEAE any grade: Bone pain,[1],1 (2)
same,TEAE any grade: Bronchitis,[1],2 (4)
same,TEAE any grade: Constipation,[1],11 (22)
same,TEAE any grade: Cough,[1],6 (12)
same,TEAE any grade: Decreased appetite,[1],10 (20)
same,TEAE any grade: Diarrhea,[1],10 (20)
same,TEAE any grade: Dizziness,[1],3 (6)
same,TEAE any grade: Dysgeusia,[1],3 (6)
same,TEAE any grade: Dyspnea,[1],5 (10)
same,TEAE any grade: Epistaxis,[1],2 (4)
same,TEAE any grade: Fatigue/asthenia,[1],24 (48)
same,TEAE any grade: Headache,[1],5 (10)
same,TEAE any grade: Hepatic pain,[1],1 (2)
same,TEAE any grade: Hypokalemia,[1],5 (10)
same,TEAE any grade: Increased ALT,[1],6 (12)
same,TEAE any grade: Increased AST,[1],6 (12)
same,TEAE any grade: Lipase increased,[1],2 (4)
same,TEAE any grade: Musculoskeletal pain,[1],1 (2)
same,TEAE any grade: Nausea,[1],11 (22)
same,TEAE any grade: Neutropenia,[1],6 (12)
same,TEAE any grade: Peripheral sensory neuropathy,[1],2 (4)
same,TEAE any grade: Pruritus,[1],3 (6)
same,TEAE any grade: Pyrexia,[1],10 (20)
same,TEAE any grade: Sciatica,[1],1 (2)
same,TEAE any grade: Thrombocytopenia,[1],23 (46)
same,TEAE any grade: Tumor pain,[1],5 (10)
same,TEAE any grade: Vomiting,[1],14 (28)
same,TEAE any grade: ≥1 event,[1],48 (96)
same,TEAE grade 3/4: Abdominal pain,[1],0 (0)
same,TEAE grade 3/4: Acute kidney injury,[1],0 (0)
same,TEAE grade 3/4: Anemia,[1],3 (6)
same,TEAE grade 3/4: Arthralgia,[1],0 (0)
same,TEAE grade 3/4: Back pain,[1],0 (0)
same,TEAE grade 3/4: Bone pain,[1],1 (2)
same,TEAE grade 3/4: Bronchitis,[1],0 (0)
same,TEAE grade 3/4: Constipation,[1],0 (0)
same,TEAE grade 3/4: Cough,[1],0 (0)
same,TEAE grade 3/4: Decreased appetite,[1],1 (2)
same,TEAE grade 3/4: Diarrhea,[1],1 (2)
same,TEAE grade 3/4: Dizziness,[1],0 (0)
same,TEAE grade 3/4: Dysgeusia,[1],0 (0)
same,TEAE grade 3/4: Dyspnea,[1],0 (0)
same,TEAE grade 3/4: Epistaxis,[1],0 (0)
same,TEAE grade 3/4: Fatigue/asthenia,[1],1 (2)
same,TEAE grade 3/4: Headache,[1],0 (0)
same,TEAE grade 3/4: Hepatic pain,[1],0 (0)
same,TEAE grade 3/4: Hypokalemia,[1],1 (2)
same,TEAE grade 3/4: Increased ALT,[1],2 (4)
same,TEAE grade 3/4: Increased AST,[1],1 (2)
same,TEAE grade 3/4: Lipase increased,[1],2 (4)
same,TEAE grade 3/4: Musculoskeletal pain,[1],0 (0)
same,TEAE grade 3/4: Nausea,[1],0 (0)
same,TEAE grade 3/4: Neutropenia,[1],4 (8)
same,TEAE grade 3/4: Peripheral sensory neuropathy,[1],0 (0)
same,TEAE grade 3/4: Pruritus,[1],0 (0)
same,TEAE grade 3/4: Pyrexia,[1],0 (0)
same,TEAE grade 3/4: Sciatica,[1],0 (0)
same,TEAE grade 3/4: Thrombocytopenia,[1],12 (24)
same,TEAE grade 3/4: Tumor pain,[1],1 (2)
same,TEAE grade 3/4: Vomiting,[1],0 (0)
same,TEAE grade 3/4: ≥1 event,[1],24 (48)
same,TEAE leading to treatment discontinuation,dose expansion,No patients; also recorded: none of the TEAEs
same,febrile neutropenia,dose expansion,no febrile neutropenia was observed
same,"anemia leading to a dose reduction, patients","dose expansion, 19 patients",5%
same,"hematologic events leading to a dose interruption, patients","dose expansion, 19 patients",47%
same,"neutropenia leading to a dose reduction, patients","dose expansion, 19 patients",5%
same,patients with at least one TEAE leading to a dose interruption,"dose expansion, 19 patients",58%
same,patients with at least one TEAE leading to a dose reduction,"dose expansion, 19 patients",26%
same,"thrombocytopenia leading to a dose reduction, patients","dose expansion, 19 patients",26%
same,TRAE grade 3/4: Thrombocytopenia,"dose expansion, NEN cohort, n=16",6 n (%)
same,TEAE any grade: Abdominal pain,[2],0 (0)
same,TEAE any grade: Acute kidney injury,[2],1 (6)
same,TEAE any grade: Anemia,[2],6 (38)
same,TEAE any grade: Arthralgia,[2],6 (38)
same,TEAE any grade: Back pain,[2],1 (6)
same,TEAE any grade: Bone pain,[2],2 (13)
same,TEAE any grade: Bronchitis,[2],2 (13)
same,TEAE any grade: Constipation,[2],5 (31)
same,TEAE any grade: Cough,[2],3 (19)
same,TEAE any grade: Decreased appetite,[2],3 (19)
same,TEAE any grade: Diarrhea,[2],5 (31)
same,TEAE any grade: Dizziness,[2],2 (13)
same,TEAE any grade: Dysgeusia,[2],4 (25)
same,TEAE any grade: Dyspnea,[2],2 (13)
same,TEAE any grade: Epistaxis,[2],3 (19)
same,TEAE any grade: Fatigue/asthenia,[2],9 (56)
same,TEAE any grade: Headache,[2],0 (0)
same,TEAE any grade: Hepatic pain,[2],2 (13)
same,TEAE any grade: Hypokalemia,[2],2 (13)
same,TEAE any grade: Increased ALT,[2],0 (0)
same,TEAE any grade: Increased AST,[2],1 (6)
same,TEAE any grade: Lipase increased,[2],2 (13)
same,TEAE any grade: Musculoskeletal pain,[2],1 (6)
same,TEAE any grade: Nausea,[2],5 (31)
same,TEAE any grade: Neutropenia,[2],3 (19)
same,TEAE any grade: Peripheral sensory neuropathy,[2],2 (13)
same,TEAE any grade: Pruritus,[2],2 (13)
same,TEAE any grade: Pyrexia,[2],0 (0)
same,TEAE any grade: Sciatica,[2],2 (13)
same,TEAE any grade: Tumor pain,[2],0 (0)
same,TEAE any grade: Vomiting,[2],2 (13)
same,TEAE grade 3/4: Abdominal pain,[2],0 (0)
same,TEAE grade 3/4: Acute kidney injury,[2],0 (0)
same,TEAE grade 3/4: Anemia,[2],1 (6)
same,TEAE grade 3/4: Arthralgia,[2],0 (0)
same,TEAE grade 3/4: Back pain,[2],0 (0)
same,TEAE grade 3/4: Bone pain,[2],0 (0)
same,TEAE grade 3/4: Bronchitis,[2],0 (0)
same,TEAE grade 3/4: Constipation,[2],0 (0)
same,TEAE grade 3/4: Cough,[2],0 (0)
same,TEAE grade 3/4: Decreased appetite,[2],0 (0)
same,TEAE grade 3/4: Diarrhea,[2],0 (0)
same,TEAE grade 3/4: Dizziness,[2],0 (0)
same,TEAE grade 3/4: Dysgeusia,[2],0 (0)
same,TEAE grade 3/4: Dyspnea,[2],0 (0)
same,TEAE grade 3/4: Epistaxis,[2],0 (0)
same,TEAE grade 3/4: Headache,[2],0 (0)
same,TEAE grade 3/4: Hepatic pain,[2],1 (6)
same,TEAE grade 3/4: Hypokalemia,[2],0 (0)
same,TEAE grade 3/4: Increased ALT,[2],0 (0)
same,TEAE grade 3/4: Increased AST,[2],0 (0)
same,TEAE grade 3/4: Lipase increased,[2],0 (0)
same,TEAE grade 3/4: Musculoskeletal pain,[2],0 (0)
same,TEAE grade 3/4: Nausea,[2],0 (0)
same,TEAE grade 3/4: Peripheral sensory neuropathy,[2],0 (0)
same,TEAE grade 3/4: Pruritus,[2],0 (0)
same,TEAE grade 3/4: Pyrexia,[2],0 (0)
same,TEAE grade 3/4: Sciatica,[2],0 (0)
same,TEAE grade 3/4: Tumor pain,[2],0 (0)
same,TEAE grade 3/4: Vomiting,[2],0 (0)
same,TEAE any grade: Abdominal pain,[3],0 (0)
same,TEAE any grade: Acute kidney injury,[3],1 (33)
same,TEAE any grade: Anemia,[3],1 (33)
same,TEAE any grade: Arthralgia,[3],0 (0)
same,TEAE any grade: Back pain,[3],0 (0)
same,TEAE any grade: Bone pain,[3],1 (33)
same,TEAE any grade: Bronchitis,[3],0 (0)
same,TEAE any grade: Constipation,[3],1 (33)
same,TEAE any grade: Cough,[3],1 (33)
same,TEAE any grade: Decreased appetite,[3],0 (0)
same,TEAE any grade: Diarrhea,[3],0 (0)
same,TEAE any grade: Dizziness,[3],0 (0)
same,TEAE any grade: Dysgeusia,[3],0 (0)
same,TEAE any grade: Dyspnea,[3],1 (33)
same,TEAE any grade: Epistaxis,[3],0 (0)
same,TEAE any grade: Headache,[3],0 (0)
same,TEAE any grade: Hepatic pain,[3],0 (0)
same,TEAE any grade: Hypokalemia,[3],0 (0)
same,TEAE any grade: Increased ALT,[3],0 (0)
same,TEAE any grade: Increased AST,[3],0 (0)
same,TEAE any grade: Lipase increased,[3],0 (0)
same,TEAE any grade: Musculoskeletal pain,[3],0 (0)
same,TEAE any grade: Nausea,[3],1 (33)
same,TEAE any grade: Neutropenia,[3],1 (33)
same,TEAE any grade: Peripheral sensory neuropathy,[3],0 (0)
same,TEAE any grade: Pruritus,[3],0 (0)
same,TEAE any grade: Pyrexia,[3],0 (0)
same,TEAE any grade: Sciatica,[3],0 (0)
same,TEAE any grade: Tumor pain,[3],1 (33)
same,TEAE any grade: Vomiting,[3],0 (0)
same,TEAE grade 3/4: Abdominal pain,[3],0 (0)
same,TEAE grade 3/4: Acute kidney injury,[3],0 (0)
same,TEAE grade 3/4: Anemia,[3],0 (0)
same,TEAE grade 3/4: Arthralgia,[3],0 (0)
same,TEAE grade 3/4: Back pain,[3],0 (0)
same,TEAE grade 3/4: Bone pain,[3],0 (0)
same,TEAE grade 3/4: Bronchitis,[3],0 (0)
same,TEAE grade 3/4: Constipation,[3],0 (0)
same,TEAE grade 3/4: Cough,[3],0 (0)
same,TEAE grade 3/4: Decreased appetite,[3],0 (0)
same,TEAE grade 3/4: Diarrhea,[3],0 (0)
same,TEAE grade 3/4: Dizziness,[3],0 (0)
same,TEAE grade 3/4: Dysgeusia,[3],0 (0)
same,TEAE grade 3/4: Dyspnea,[3],0 (0)
same,TEAE grade 3/4: Epistaxis,[3],0 (0)
same,TEAE grade 3/4: Fatigue/asthenia,[3],0 (0)
same,TEAE grade 3/4: Headache,[3],0 (0)
same,TEAE grade 3/4: Hepatic pain,[3],0 (0)
same,TEAE grade 3/4: Hypokalemia,[3],0 (0)
same,TEAE grade 3/4: Increased ALT,[3],0 (0)
same,TEAE grade 3/4: Increased AST,[3],0 (0)
same,TEAE grade 3/4: Lipase increased,[3],0 (0)
same,TEAE grade 3/4: Musculoskeletal pain,[3],0 (0)
same,TEAE grade 3/4: Nausea,[3],0 (0)
same,TEAE grade 3/4: Peripheral sensory neuropathy,[3],0 (0)
same,TEAE grade 3/4: Pruritus,[3],0 (0)
same,TEAE grade 3/4: Pyrexia,[3],0 (0)
same,TEAE grade 3/4: Sciatica,[3],0 (0)
same,TEAE grade 3/4: Thrombocytopenia,[3],0 (0)
same,TEAE grade 3/4: Tumor pain,[3],0 (0)
same,TEAE grade 3/4: Vomiting,[3],0 (0)
same,TEAE any grade: ≥1 event,[4],19 (100)
same,TEAE grade 3/4: ≥1 event,[4],13 (68)
same,Serious TEAE: Anemia,"dose expansion, n=19",1 n (%)
same,Serious TEAE: Biliary tract infection,"dose expansion, n=19",1 n (%)
same,Serious TEAE: Chest pain,"dose expansion, n=19",1 n (%)
same,Serious TEAE: Fatigue,"dose expansion, n=19",1 n (%)
same,Serious TEAE: General health deterioration,"dose expansion, n=19",1 n (%)
same,Serious TEAE: Hepatic hemorrhage,"dose expansion, n=19",1 n (%)
same,Serious TEAE: Hepatic pain,"dose expansion, n=19",1 n (%)
same,Serious TEAE: Oxygen saturation decreased,"dose expansion, n=19",1 n (%)
same,Serious TEAE: Pulmonary hemorrhage,"dose expansion, n=19",1 n (%)
same,Serious TEAE: Respiratory failure,"dose expansion, n=19",1 n (%)
same,Serious TEAE: Thrombocytopenia,"dose expansion, n=19",1 n (%)
same,Serious TEAE: Upper respiratory tract infection,"dose expansion, n=19",1 n (%)
same,TEAE with an outcome of death,"dose expansion, upper respiratory tract infection, not considered treatment-related",One patient
same,new safety concerns or late toxicities with longer follow-up,follow-up of approximately 5 years and >4 years of treatment,No new safety concerns or late toxicities were identified
